Experiment [1] has as its target T1, Endothelin-converting enzyme 1 (Homo sapiens, UniProt P42892).
T1 sequence (P42892 whole entry): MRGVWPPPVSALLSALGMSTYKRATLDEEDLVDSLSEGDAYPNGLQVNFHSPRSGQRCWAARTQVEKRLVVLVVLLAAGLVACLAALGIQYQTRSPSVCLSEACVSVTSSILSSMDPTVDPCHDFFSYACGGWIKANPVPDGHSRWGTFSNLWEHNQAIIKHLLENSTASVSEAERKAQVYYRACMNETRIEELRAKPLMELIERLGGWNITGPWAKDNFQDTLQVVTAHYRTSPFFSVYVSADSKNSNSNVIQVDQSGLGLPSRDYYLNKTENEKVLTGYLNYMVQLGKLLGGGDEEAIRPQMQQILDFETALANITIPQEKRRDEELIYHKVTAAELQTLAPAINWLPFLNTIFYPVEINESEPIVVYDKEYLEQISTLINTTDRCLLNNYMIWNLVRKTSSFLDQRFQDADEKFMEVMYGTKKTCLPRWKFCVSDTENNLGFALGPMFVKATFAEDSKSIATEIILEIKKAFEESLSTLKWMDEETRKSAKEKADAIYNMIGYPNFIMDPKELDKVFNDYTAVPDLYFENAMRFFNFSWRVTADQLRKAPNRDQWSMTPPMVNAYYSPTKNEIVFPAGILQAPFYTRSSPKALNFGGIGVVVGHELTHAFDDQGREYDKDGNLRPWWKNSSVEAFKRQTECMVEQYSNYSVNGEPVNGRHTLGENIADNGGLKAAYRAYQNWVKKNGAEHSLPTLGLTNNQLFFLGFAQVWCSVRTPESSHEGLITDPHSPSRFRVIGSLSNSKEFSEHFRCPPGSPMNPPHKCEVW
The experiment can be described thus: Inhibition activity towards human recombinant Endothelin-converting enzyme 1 (hECE-1c) expressed in Cos-7 cells. The class given is cell-based. In short, it runs like this: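 Recombinant human ECE-1c from Cos-7 cells, 4 µg total protein per well, preincubated 10 min at 37 °C in 50 mM tris-maleate pH 6-8 with or without rising inhibitor concentrations. Reaction started with 20 µM (Pya21-(p-NO2)Phe22)bigET(19-35) (Km 20 µM), run 1 h at 37 °C, stopped by cooling. Fluorescence read at ex 340/em 400 nm.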

The target in the next experiment is T2, Neprilysin (Oryctolagus cuniculus, UniProt P08049).
T2 sequence (P08049 whole entry): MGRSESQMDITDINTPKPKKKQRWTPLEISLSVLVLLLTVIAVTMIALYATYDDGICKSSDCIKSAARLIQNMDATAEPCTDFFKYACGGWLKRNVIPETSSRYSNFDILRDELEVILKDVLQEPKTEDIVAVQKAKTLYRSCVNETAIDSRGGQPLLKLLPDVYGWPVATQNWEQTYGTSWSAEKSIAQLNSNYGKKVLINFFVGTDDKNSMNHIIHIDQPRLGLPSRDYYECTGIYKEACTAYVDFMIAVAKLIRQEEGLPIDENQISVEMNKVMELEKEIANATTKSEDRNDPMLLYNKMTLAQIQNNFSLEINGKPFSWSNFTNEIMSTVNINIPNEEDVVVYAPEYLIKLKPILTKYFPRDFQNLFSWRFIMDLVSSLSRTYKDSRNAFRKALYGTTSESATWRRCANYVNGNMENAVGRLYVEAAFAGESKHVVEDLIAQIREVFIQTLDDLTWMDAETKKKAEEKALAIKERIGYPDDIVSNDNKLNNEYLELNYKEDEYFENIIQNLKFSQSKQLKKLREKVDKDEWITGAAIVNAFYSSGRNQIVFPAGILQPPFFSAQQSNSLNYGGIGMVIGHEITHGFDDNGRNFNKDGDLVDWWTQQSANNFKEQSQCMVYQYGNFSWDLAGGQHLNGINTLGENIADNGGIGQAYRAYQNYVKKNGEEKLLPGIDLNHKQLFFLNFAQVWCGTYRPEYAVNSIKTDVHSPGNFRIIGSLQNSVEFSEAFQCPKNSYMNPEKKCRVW
The experiment can be described thus: Inhibition of neutral endopeptidase (NEP) isolated from rabbit kidney. In a few lines: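 Rabbit kidney NEP purified to homogeneity, final 250 ng/mL, preincubated 10 min at 37 °C with or without rising inhibitor concentrations in 50 mM Tris-HCl pH 7.4. Then 50 µM DGPA (Dansyl-Gly-(p-NO2)Phe-β-Ala; Km 37 µM) added for 1 h. Stopped with DMSO. Fluorescence read at ex 340/em 530 nm.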

In experiment [2] the target is T3, Angiotensin-converting enzyme (Rattus norvegicus, UniProt P47820).
T3 sequence (P47820 whole entry): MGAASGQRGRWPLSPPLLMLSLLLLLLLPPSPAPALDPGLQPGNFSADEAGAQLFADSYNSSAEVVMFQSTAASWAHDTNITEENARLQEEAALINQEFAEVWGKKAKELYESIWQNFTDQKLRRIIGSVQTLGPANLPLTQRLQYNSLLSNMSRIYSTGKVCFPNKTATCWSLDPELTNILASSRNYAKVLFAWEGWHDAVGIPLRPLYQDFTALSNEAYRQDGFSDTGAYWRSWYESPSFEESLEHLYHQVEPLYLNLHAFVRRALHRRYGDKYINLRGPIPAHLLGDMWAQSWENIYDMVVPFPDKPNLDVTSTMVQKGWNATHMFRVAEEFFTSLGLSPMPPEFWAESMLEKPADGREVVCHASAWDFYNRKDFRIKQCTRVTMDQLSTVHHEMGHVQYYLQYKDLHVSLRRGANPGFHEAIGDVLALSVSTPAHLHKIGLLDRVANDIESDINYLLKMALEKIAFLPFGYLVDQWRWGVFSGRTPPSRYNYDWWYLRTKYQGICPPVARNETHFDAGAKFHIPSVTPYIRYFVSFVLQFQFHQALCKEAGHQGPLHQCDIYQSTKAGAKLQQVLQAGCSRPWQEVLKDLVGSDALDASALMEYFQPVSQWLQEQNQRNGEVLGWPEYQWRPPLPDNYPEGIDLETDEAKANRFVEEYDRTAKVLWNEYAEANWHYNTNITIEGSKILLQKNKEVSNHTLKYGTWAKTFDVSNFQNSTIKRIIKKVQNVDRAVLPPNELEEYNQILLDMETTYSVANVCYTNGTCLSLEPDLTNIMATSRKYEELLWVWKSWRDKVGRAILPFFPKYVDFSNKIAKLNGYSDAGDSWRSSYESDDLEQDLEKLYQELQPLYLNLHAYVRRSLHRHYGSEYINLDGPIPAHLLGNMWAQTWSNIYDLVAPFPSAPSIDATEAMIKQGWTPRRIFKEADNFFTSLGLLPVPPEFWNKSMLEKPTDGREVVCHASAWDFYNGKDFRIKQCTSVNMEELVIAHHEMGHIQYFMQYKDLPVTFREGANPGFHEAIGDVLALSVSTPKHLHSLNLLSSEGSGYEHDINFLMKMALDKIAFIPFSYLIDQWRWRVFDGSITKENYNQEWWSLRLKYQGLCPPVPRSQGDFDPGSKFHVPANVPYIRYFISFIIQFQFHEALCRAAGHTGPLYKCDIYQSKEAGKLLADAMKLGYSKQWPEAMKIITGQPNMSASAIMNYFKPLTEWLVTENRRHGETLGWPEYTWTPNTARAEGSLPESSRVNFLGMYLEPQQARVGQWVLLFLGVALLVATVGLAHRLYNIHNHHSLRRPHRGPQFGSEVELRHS
The experiment is described as follows: Inhibition of Angiotensin I converting enzyme (ACE) purified from rat testis. In a few lines: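 ACE purified from rat testis, final 0.02 pmol/100 µL, preincubated 10 min at 37 °C with or without various inhibitor concentrations in 50 mM Tris/HCl/NaCl 1% pH 7.4. Then 50 µM N-Cbz-Phe-His-Leu (Km 50 µM) added for 30 min. Stopped with 2 N NaOH and diluted with water. Released His-Leu measured fluorometrically.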

As usually defined, the Ki is the dissociation constant of the complex between target and ligand, obtained from inhibition or displacement.

For the compound `O=C(O)[C@H](Cc1c[nH]c2ccccc12)NC(=O)[C@H](CS)[C@@H]1CCc2ccccc21`, the inhibitory constant (Ki) in experiment [1] was 680 nM; at Neprilysin, 27 nM; in experiment [2], 170 nM.

Turning to `O=C(O)[C@H](Cc1c[nH]c2ccccc12)NC(=O)[C@@H](CS)[C@@H]1CCc2ccccc21`, the values for the inhibition constant (Ki) (in experiment [1]; on Neprilysin; in experiment [2]) were 1140 nM, 10 nM and 41 nM, respectively.

With `C[C@@H](c1ccccc1)[C@@H](CS)C(=O)N[C@@H](Cc1c[nH]c2ccccc12)C(=O)O`, the values for the Ki (in experiment [1]; at Neprilysin; in experiment [2]) were 200 nM, 2.4 nM and 33 nM, respectively.

For the compound `O=C(O)[C@H](Cc1c[nH]c2ccccc12)NC(=O)[C@H](CS)[C@H]1CCc2ccccc21`, the Ki in experiment [1] is 26 nM; on Neprilysin, 0.7 nM; in experiment [2], 43 nM.

On to `CC(c1ccc(-c2ccccc2)cc1)C(CS)C(=O)N[C@@H](Cc1c[nH]c2ccccc12)C(=O)O` (some centres not stated), for which the inhibition constant (Ki) in experiment [1] was found to be 220 nM; at Neprilysin, 4.8 nM; in experiment [2], 62 nM.

As for `O=C(O)C(Cc1c[nH]c2ccccc12)NC(=O)C(CS)c1cccc2ccccc12` (configuration not stated), the Ki in experiment [1] is 1560 nM; on Neprilysin it was 22 nM; in experiment [2], 150 nM.

For the compound `O=C(O)[C@H](Cc1c[nH]c2ccccc12)NC(=O)[C@H](CS)[C@@H]1CCCc2ccccc21`, the inhibition constant Ki in experiment [1] was found to be 1240 nM; on Neprilysin, 43 nM; in experiment [2], 134 nM.

In the case of `O=C(O)C(Cc1c[nH]c2ccccc12)NC(=O)C(CS)c1cccc(-c2ccccc2)c1` (configuration not stated), the results for the inhibitory constant (Ki) (in experiment [1]; on Neprilysin; in experiment [2]) were 900 nM, 35 nM and 150 nM, respectively.

Regarding `CC(c1ccccc1)C(CS)C(=O)NC(Cc1c[nH]c2ccccc12)C(=O)O` (configuration not stated), the figures for the Ki (in experiment [1]; at Neprilysin; in experiment [2]) were 300 nM, 3 nM and 40 nM, respectively.

Turning to `C[C@H](c1ccccc1)[C@@H](CS)C(=O)N[C@@H](Cc1c[nH]c2ccccc12)C(=O)O`, the Ki is 580 nM in experiment [1], 5 nM at Neprilysin and 290 nM in experiment [2].

Turning to `C[C@H](c1ccc(-c2ccccc2)cc1)[C@H](CS)C(=O)N[C@@H](Cc1c[nH]c2ccccc12)C(=O)O`, the inhibition constant (Ki) in experiment [1] was 110 nM; on Neprilysin it was 30 nM; in experiment [2] it was 65 nM.

For the compound `CC(c1cccc2ccccc12)C(CS)C(=O)NC(Cc1c[nH]c2ccccc12)C(=O)O` (configuration not stated), the figures for the Ki (in experiment [1]; on Neprilysin; in experiment [2]) were 600 nM, 51 nM and 79 nM, respectively.

For `C[C@H](c1ccc(-c2ccccc2)cc1)[C@@H](CS)C(=O)N[C@@H](Cc1c[nH]c2ccccc12)C(=O)O`, the Ki in experiment [1] came out at 190 nM; on Neprilysin it was 5 nM; in experiment [2] it was 330 nM.

On to `O=C(O)C(Cc1c[nH]c2ccccc12)NC(=O)C(CS)C1CCCc2ccccc21` (configuration not stated), for which the Ki came to 300 nM in experiment [1], 4.5 nM at Neprilysin and 18 nM in experiment [2].

Regarding `O=C(O)[C@H](Cc1c[nH]c2ccccc12)NC(=O)[C@H](CS)[C@H]1CCCc2ccccc21`, the results for the Ki (in experiment [1]; on Neprilysin; in experiment [2]) were 250 nM, 3 nM and 76 nM, respectively.

Take `O=C(O)C(Cc1c[nH]c2ccccc12)NC(=O)C(CS)c1ccc(-c2ccccc2)cc1` (configuration not stated): the results for the Ki (in experiment [1]; on Neprilysin; in experiment [2]) were 4150 nM, 135 nM and 77 nM, respectively.

In the case of `O=C(O)C(Cc1c[nH]c2ccccc12)NC(=O)C(CS)C1CCc2ccccc21` (configuration not stated), the inhibition constant Ki came out at 100 nM in experiment [1], 1.8 nM at Neprilysin and 20 nM in experiment [2].

For `O=C(O)[C@H](Cc1c[nH]c2ccccc12)NC(=O)[C@@H](CS)[C@H]1CCCc2ccccc21`, the Ki in experiment [1] was determined as 190 nM; on Neprilysin, 3 nM; in experiment [2], 10 nM.

Turning to `O=C(N[C@@H](Cc1c[nH]c2ccccc12)C(=O)O)C(CS)[C@@H]1CCCc2ccccc21` (some centres not stated), the results for the Ki (in experiment [1]; on Neprilysin; in experiment [2]) were 670 nM, 8 nM and 26 nM, respectively.

For the compound `C[C@@H](c1ccc(-c2ccccc2)cc1)[C@H](CS)C(=O)N[C@@H](Cc1c[nH]c2ccccc12)C(=O)O`, the Ki in experiment [1] was determined as 920 nM; at Neprilysin, 35 nM; in experiment [2], 38 nM.

As to `C[C@@H](c1ccc(-c2ccccc2)cc1)[C@@H](CS)C(=O)N[C@@H](Cc1c[nH]c2ccccc12)C(=O)O`, the inhibitory constant (Ki) in experiment [1] is 135 nM; on Neprilysin, 1.5 nM; in experiment [2], 130 nM.

Turning to `C[C@H](c1ccccc1)[C@H](CS)C(=O)N[C@@H](Cc1c[nH]c2ccccc12)C(=O)O`, the figures for the inhibitory constant (Ki) (in experiment [1]; on Neprilysin; in experiment [2]) were 100 nM, 2.2 nM and 29 nM, respectively.

For `CC(c1ccc2ccccc2c1)C(CS)C(=O)NC(Cc1c[nH]c2ccccc12)C(=O)O` (configuration not stated), the values for the Ki (in experiment [1]; on Neprilysin; in experiment [2]) were 980 nM, 5.4 nM and 47 nM, respectively.

As to `C[C@@H](c1ccccc1)[C@H](CS)C(=O)N[C@@H](Cc1c[nH]c2ccccc12)C(=O)O`, the figures for the Ki (in experiment [1]; on Neprilysin; in experiment [2]) were 780 nM, 2.5 nM and 15 nM, respectively.

The values are drawn from ChEMBL document CHEMBL1135904, “Toward an optimal joint recognition of the S1' subsites of endothelin converting enzyme-1 (ECE-1), angiotensin converting enzyme (ACE), and neutral endopeptidase (NEP)” (J Med Chem, 2002).
